# Laboratory results from ChEMBL document CHEMBL1130113 (J Med Chem, 1997).
# Where a SMILES comes first, the peptide text is derived from it. [ ]: non-standard residue; d: D form. Aib = CC(C)(N)C(=O)O
# Assays:
# Mu-type opioid receptor [1] = target: Mu-type opioid receptor (Rattus norvegicus, UniProt P33535); assay: Affinity was assessed using competitive binding assay labeled with [3H]- DAGO (1.28 nM) for Opioid receptor mu 1
# Summary of the method: (§1)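 Rat brain synaptosomal membranes, preincubated, in duplicate tubes. Buffer 50 mM HEPES pH 7.5, 5 mM MgCl2, glycerol, protease inhibitors. Equilibrium incubation 120 min at room temperature (22-23 °C). Labeled peptide displaced by 6-14 analogue concentrations spanning a 1000-fold range. Filtered on glass fiber and washed 3× with ice-cold buffer containing 0.01% BSA. Ki from IC50 by Cheng-Prusoff.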
# [2] = target: Delta-type opioid receptor (Rattus norvegicus, UniProt P33533); assay: Affinity was assessed using competitive binding assay labeled with [3H]DPDPE (6.3 nM) for Opioid receptor delta 1; summary of the method: as §1
# Chain of Delta-type opioid receptor (Rattus norvegicus, UniProt P33533) (P33533 whole entry): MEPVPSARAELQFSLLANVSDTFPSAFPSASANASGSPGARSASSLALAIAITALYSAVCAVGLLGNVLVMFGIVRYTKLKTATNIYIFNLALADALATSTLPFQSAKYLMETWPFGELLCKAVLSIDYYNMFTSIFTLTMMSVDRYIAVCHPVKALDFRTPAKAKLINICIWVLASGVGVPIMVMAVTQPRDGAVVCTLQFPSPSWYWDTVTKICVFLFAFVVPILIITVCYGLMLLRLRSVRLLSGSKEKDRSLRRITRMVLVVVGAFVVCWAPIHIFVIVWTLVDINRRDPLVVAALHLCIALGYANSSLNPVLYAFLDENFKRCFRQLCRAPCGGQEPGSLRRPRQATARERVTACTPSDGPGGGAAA
# [3] = IC50 ratio measured as the IC50 value of GPI to that of MVD.; type: functional
# [4] = target: Delta-type opioid receptor (Mus musculus, UniProt P32300); assay: Functional biological activity for Opioid receptor delta 1 was determined in vitro, on mouse vas deferens (MVD).; type: tissue-based
# Chain of Delta-type opioid receptor (Mus musculus, UniProt P32300) (P32300 whole entry): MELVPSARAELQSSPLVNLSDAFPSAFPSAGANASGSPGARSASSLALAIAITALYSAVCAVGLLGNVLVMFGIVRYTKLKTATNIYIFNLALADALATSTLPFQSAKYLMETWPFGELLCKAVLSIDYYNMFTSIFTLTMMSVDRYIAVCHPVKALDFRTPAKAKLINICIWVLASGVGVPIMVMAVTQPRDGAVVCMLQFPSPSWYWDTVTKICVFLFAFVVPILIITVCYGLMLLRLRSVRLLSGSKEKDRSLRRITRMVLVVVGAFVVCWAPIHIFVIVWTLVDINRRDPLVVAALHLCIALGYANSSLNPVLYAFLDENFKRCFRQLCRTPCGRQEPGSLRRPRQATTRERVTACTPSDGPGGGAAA
# Mu-type opioid receptor [5] = target: Mu-type opioid receptor (Cavia porcellus, UniProt P97266); assay: Functional biological activity for mu opioid receptor was determined in vitro, on guinea pig ileum (GPI).; type: tissue-based
# Chain of Mu-type opioid receptor (Cavia porcellus, UniProt P97266) (P97266 whole entry): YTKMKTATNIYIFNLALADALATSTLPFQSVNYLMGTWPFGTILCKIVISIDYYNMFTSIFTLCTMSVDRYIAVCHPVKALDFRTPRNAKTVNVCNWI
# Summary of the method: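 A 2-3 cm guinea pig ileum segment was held in a 20 mL organ bath with 70 µM hexamethonium bromide and 0.125 µM mepyramine maleate, gassed with 95% O2/5% CO2 at 36 °C. Transmural stimulation used 0.5 ms square-wave pulses at 0.1 Hz, at 1.5× maximal-twitch voltage (~30 V). Twitch inhibition was read from dose-response curves against dermorphin or morphine.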
# [6] = target: Opioid receptors; mu & delta (Homo sapiens) (UniProt P41143+P35372); assay: Selectivity ratio measured as the Ki ratio of mu receptor th that of delta receptor; type: protein assay
# Chain of Opioid receptors; mu & delta (Homo sapiens) (P35372 whole entry, looked up): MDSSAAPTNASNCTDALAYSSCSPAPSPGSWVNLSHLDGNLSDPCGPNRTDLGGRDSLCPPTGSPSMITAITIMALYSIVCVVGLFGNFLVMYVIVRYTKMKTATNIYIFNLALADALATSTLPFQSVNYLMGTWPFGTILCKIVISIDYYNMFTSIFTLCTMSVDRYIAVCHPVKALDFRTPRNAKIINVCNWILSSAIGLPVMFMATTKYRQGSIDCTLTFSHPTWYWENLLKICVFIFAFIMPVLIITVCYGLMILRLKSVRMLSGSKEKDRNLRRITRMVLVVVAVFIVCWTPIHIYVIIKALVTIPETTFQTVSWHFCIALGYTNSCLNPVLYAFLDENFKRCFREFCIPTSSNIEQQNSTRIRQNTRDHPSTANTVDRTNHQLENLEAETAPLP
# Chain of Opioid receptors; mu & delta (Homo sapiens) (P41143 whole entry, looked up): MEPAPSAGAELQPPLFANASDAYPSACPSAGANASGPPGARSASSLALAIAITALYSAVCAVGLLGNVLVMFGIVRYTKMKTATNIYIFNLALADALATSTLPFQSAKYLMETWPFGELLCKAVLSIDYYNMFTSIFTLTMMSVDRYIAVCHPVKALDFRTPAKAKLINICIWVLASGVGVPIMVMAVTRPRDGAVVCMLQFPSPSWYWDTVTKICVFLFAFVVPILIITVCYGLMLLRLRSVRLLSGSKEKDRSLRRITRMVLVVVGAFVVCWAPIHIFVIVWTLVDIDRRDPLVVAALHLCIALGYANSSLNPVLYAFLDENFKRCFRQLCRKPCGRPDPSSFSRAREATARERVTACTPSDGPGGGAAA
# Summary of the method: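 Ratio of Ki values for mu and delta receptors. Both were measured in rat brain synaptosomal membranes in 50 mM HEPES pH 7.5 with 5 mM MgCl2, glycerol and protease inhibitors, for 120 min at 22-23 °C. Radioligand was displaced by 6-14 concentrations over a 1000-fold range. Bound ligand was collected by glass-fiber filtration, and Ki came from IC50 by Cheng-Prusoff.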
# Chain of Mu-type opioid receptor (Rattus norvegicus, UniProt P33535) (P33535 whole entry): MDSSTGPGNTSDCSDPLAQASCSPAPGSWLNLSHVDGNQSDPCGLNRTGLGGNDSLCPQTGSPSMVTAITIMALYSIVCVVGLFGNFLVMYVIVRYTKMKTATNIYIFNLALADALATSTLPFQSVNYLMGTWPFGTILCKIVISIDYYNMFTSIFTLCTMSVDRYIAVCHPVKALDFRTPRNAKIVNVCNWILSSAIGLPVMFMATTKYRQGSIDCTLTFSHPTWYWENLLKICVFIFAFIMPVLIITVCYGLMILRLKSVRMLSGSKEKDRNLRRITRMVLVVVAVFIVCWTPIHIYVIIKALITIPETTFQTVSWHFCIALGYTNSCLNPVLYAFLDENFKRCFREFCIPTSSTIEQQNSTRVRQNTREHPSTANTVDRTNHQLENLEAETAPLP
SMILES,Ki (Mu-type opioid receptor [1]) [nM],Ki [2] [nM],IC50 ratio [3],IC50 [4] [nM],IC50 (Mu-type opioid receptor [5]) [nM],Selectivity ratio [6]
CC(C)[C@H](NC(=O)[C@@H](NC(=O)C(C)(C)NC(=O)[C@H](Cc1ccccc1)NC(=O)[C@@H](C)NC(=O)[C@@H](N)Cc1ccc(O)cc1)C(C)C)C(=O)NCC(N)=O,0.43,0.2,13,0.36,4.5,
"CC(NC(=O)[C@@H](N)Cc1ccc(O)cc1)C(=O)N[C@@H](Cc1ccccc1)C(=O)N[C@@H](CC(=O)O)C(=O)N[C@H](C(=O)N[C@H](C(=O)NCC(N)=O)C(C)C)C(C)C (single isomer, unassigned) [DELTORPHIN C]",,,,,420,
CC(C)[C@H](NC(=O)[C@H](CC(=O)O)NC(=O)C(C)(C)NC(=O)[C@@H](C)NC(=O)[C@@H](N)Cc1ccc(O)cc1)C(=O)N[C@H](C(=O)NCC(N)=O)C(C)C,4540,0.8,> 175,57.3,> 10,5680
CC(C)[C@H](NC(=O)[C@H](CC(=O)O)NC(=O)C(C)(C)NC(=O)[C@@H](N)Cc1ccc(O)cc1)C(=O)N[C@H](C(=O)NCC(N)=O)C(C)C (H-Y[Aib]DVVG-NH2),441000,2630,,,,
CC(C)[C@H](NC(=O)[C@H](CC(=O)O)NC(=O)C(C)(C)NC(=O)C(C)(C)NC(=O)[C@@H](N)Cc1ccc(O)cc1)C(=O)N[C@H](C(=O)NCC(N)=O)C(C)C,15200,3.62,,70,> 10,
CC(C)[C@H](NC(=O)[C@H](CC(=O)O)NC(=O)[C@H](Cc1ccccc1)NC(=O)C(C)(C)NC(=O)[C@@H](N)Cc1ccc(O)cc1)C(=O)N[C@H](C(=O)NCC(N)=O)C(C)C (H-Y[Aib]FDVVG-NH2),1020,0.12,> 7000,1.44,> 10,
CC(C)[C@H](NC(=O)[C@@H](NC(=O)C(C)(C)NC(=O)[C@H](Cc1ccccc1)NC(=O)[C@@H](C)NC(=O)[C@@H](N)Cc1ccc(O)cc1)C(C)C)C(=O)NCC(=O)O,4.48,0.11,,,,
CC(C)[C@H](NC(=O)[C@@H](NC(=O)[C@@H](CC(=O)O)NC(=O)C(C)(C)NC(=O)C(C)(C)NC(=O)[C@@H](N)Cc1ccc(O)cc1)C(C)C)C(=O)NCC(N)=O,,,> 21,,,
CC(C)[C@H](NC(=O)[C@H](CC(=O)O)NC(=O)[C@@H](C)NC(=O)[C@@H](C)NC(=O)[C@@H](N)Cc1ccc(O)cc1)C(=O)N[C@H](C(=O)NCC(N)=O)C(C)C,13600,5.72,,,,
